Values belong to the compound of their own block, whether it stands above or below them.
Key:
Canis familiaris [1] = organism: Canis familiaris; test: In vitro electrophysiological activity in isolated canine cardiac Purkinje fibers using standard microelectrode technique; format: functional, Canis lupus familiaris, Purkinje fiber
Procedure, shortened: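 Canine cardiac Purkinje fibers studied with standard intracellular microelectrodes. C20APD95 is the concentration raising action potential duration at 95% repolarization by 20% over control. Reported as the log mean of n experiments with the range.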

Mustela putorius furo [2] = organism: Mustela putorius furo; test: In vitro contractile function in isolated ferret papillary muscle at 10 uM.; format: functional, Muscle tissue
Procedure, shortened: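 Isolated ferret papillary muscle exposed to drug at 10 μM. Read-out is percent change in contractile force from the control value. Reported as the average of n experiments with the range.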

[3] = biological target: Beta-2 adrenergic receptor (Canis lupus familiaris, UniProt P54833); test: In vitro Beta-2 adrenergic receptor affinity in partially purified membrane fractions from canine lung tissue using […]dihydroalprenolol (4.5 nM); format: cell membranes
Chain of Beta-2 adrenergic receptor (P54833 whole entry): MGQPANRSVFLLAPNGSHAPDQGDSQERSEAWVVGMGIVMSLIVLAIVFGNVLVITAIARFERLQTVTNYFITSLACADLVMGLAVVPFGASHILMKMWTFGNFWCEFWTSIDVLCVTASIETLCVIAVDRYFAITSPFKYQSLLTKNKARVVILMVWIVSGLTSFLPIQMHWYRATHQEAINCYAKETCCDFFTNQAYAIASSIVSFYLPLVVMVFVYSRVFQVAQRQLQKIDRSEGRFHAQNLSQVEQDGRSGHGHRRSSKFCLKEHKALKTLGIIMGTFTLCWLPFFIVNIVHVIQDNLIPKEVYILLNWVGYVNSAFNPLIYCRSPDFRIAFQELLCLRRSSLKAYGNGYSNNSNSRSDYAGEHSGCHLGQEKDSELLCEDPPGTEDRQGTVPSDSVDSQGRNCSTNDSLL

Canis familiaris [4] = test: In vivo cardiac output in anesthetized dog at 30 mg/kg; format: functional, Canis lupus familiaris
Procedure, shortened: (§1)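 Pentobarbital-anesthetized mongrel dogs, 30 min stabilization. Cumulative iv doses of 3, 10 and 30 mg/kg, each over 5 min, monitored every 5 min for 15 min. Percent change ± SEM from control at 15 min after the 30 mg/kg dose; n = 4.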

Canis familiaris [5] = test: In vivo PES efficacy in 8 conscious dogs (PES programmed electrical stimulation protocol); format: functional, Canis lupus familiaris
Procedure, shortened: (§2)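 Mongrel dogs with surgically produced occlusion/reperfusion infarction, studied conscious 3–8 days later. Two control arrhythmias induced by programmed electrical stimulation before iv drug; SVT ended by burst pacing, VF by DC countershock. Counted effective if noninducible after drug.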

Canis familiaris [6] = test: In vivo heart rate in anesthetized dog at 30 mg/kg; format: functional, Canis lupus familiaris; procedure, shortened: as §1
Canis familiaris [7] = test: In vivo isoproterenol response in conscious dogs at 10.0 mg/kg; format: functional, Canis lupus familiaris
Procedure, shortened: (§3)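 Conscious mongrel dogs (n = 4) with lead II ECG. Isoproterenol given iv (0.04, 0.08, 0.16 µg/kg) before and after cumulative compound doses of 0.3–10.0 mg/kg. Percent change from the control heart-rate response to 0.08 µg/kg isoproterenol, ± SEM.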

[8] = Compound was evaluated for half life; format: ADME
Canis familiaris [9] = test: In vivo total peripheral resistance in anesthetized dog at 30 mg/kg; format: functional, Canis lupus familiaris; procedure, shortened: as §1
Canis familiaris [10] = test: In vivo isoproterenol response in conscious dogs at 3.0 mg/kg; format: functional, Canis lupus familiaris; procedure, shortened: as §3
Canis familiaris [11] = test: In vivo isoproterenol response in conscious dogs at 0.3 mg/kg; format: functional, Canis lupus familiaris; procedure, shortened: as §3
Canis familiaris [12] = test: In vivo efficacy against halothane/epinephrine induced arrhythmias in 4 anesthetized dogs at 0.3 mg/kg; format: functional, Canis lupus familiaris
Procedure, shortened: (§4)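 Mongrel dogs under thiopental, ventilated with 1.5 vol% halothane in O2. After 15–30 min stabilization, drug given iv over 10 min. After 20 min equilibration, epinephrine infused at 1.5 µg/kg/min for 15 min. Effective if SVT/VF could not be induced.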

Canis familiaris [13] = test: In vivo isoproterenol response in conscious dogs at 1.0 mg/kg; format: functional, Canis lupus familiaris; procedure, shortened: as §3
Canis familiaris [14] = test: In vivo left ventricular contractility change in anesthetized dog at 30 mg/kg; format: functional, Canis lupus familiaris, Heart left ventricle; procedure, shortened: as §1
[15] = biological target: Phosphodiesterase; PDE3 & PDE4 (Homo sapiens) (UniProt P27815+Q14432+Q08499+Q07343+Q13370+Q08493); test: Inhibition of canine cardiac particulate cAMP phosphodiesterase; format: protein assay; details: Canis lupus familiaris; target entry is the homologue from another species; concentration not given here
Procedure, shortened: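 Particulate cAMP phosphodiesterase fraction from dog heart; inhibition measured at 100 μM.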

Canis familiaris [16] = test: In vivo PES efficacy in conscious dogs (iv); format: functional; details: Canis lupus familiaris, read-out: MED; procedure, shortened: as §2
Canis familiaris [17] = test: In vivo efficacy against halothane/epinephrine induced arrhythmias in 4 anesthetized dogs at 1 mg/kg; format: functional, Canis lupus familiaris; procedure, shortened: as §4
Canis familiaris [18] = test: In vivo coronary flow in anesthetized dog at 30 mg/kg; format: functional, Canis lupus familiaris; procedure, shortened: as §1
Canis familiaris [19] = test: In vivo mean arterial pressure in anesthetized dog at 30 mg/kg; format: functional, Canis lupus familiaris, Artery; procedure, shortened: as §1
[20] = Compound was evaluated for lethal dose in rats after intravenous administration; Range is 200-300 mg/kg; format: toxicity, organism-based; details: rat, in vivo
Canis familiaris [21] = test: In vivo efficacy against halothane/epinephrine induced arrhythmias in 2 anesthetized dogs at 0.3 mg/kg; format: functional, Canis lupus familiaris; procedure, shortened: as §4
[22] = Bioavailability after oral administration of 3 mg/kg to dogs; format: ADME, organism-based, Canis lupus familiaris; details: dog, in vivo
Mustela putorius furo [23] = organism: Mustela putorius furo; test: In vitro contractile function in isolated ferret papillary muscle at 10 uM; format: functional, Muscle tissue
Procedure, shortened: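 Isolated ferret papillary muscle; drug at 10 μM. Read-out is percent change in force of contraction from the control value. Value is the average of n experiments, with the range given.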

Canis familiaris [24] = test: In vivo efficacy against halothane/epinephrine induced arrhythmias in 8 anesthetized dogs at 1 mg/kg; format: functional, Canis lupus familiaris; procedure, shortened: as §4
Canis familiaris [25] = test: In vivo efficacy against halothane/epinephrine induced arrhythmias in 4 anesthetized dogs at 3 mg/kg; format: functional, Canis lupus familiaris; procedure, shortened: as §4
Canis familiaris [26] = test: In vivo efficacy against halothane/epinephrine induced arrhythmias in 6 anesthetized dogs at 3 mg/kg; format: functional, Canis lupus familiaris; procedure, shortened: as §4
Canis familiaris [27] = test: In vivo PES efficacy in 9 conscious dogs (PES programmed electrical stimulation protocol); format: functional, Canis lupus familiaris; procedure, shortened: as §2

- IC50 [3]: > 100 µM
SMILES: Cc1nccn1-c1ccc(OCCNCC(O)COc2ccc(N(C)S(C)(=O)=O)cc2)cc1 (stereo not given)
- C20 APD95 (Canis familiaris [1]): >30 µM
- Delta F (Mustela putorius furo [2]): -16%

SMILES: CCN(CC)CCOc1ccc(-n2ccnc2)cc1
- C20 APD95 (Canis familiaris [1]): 3.4 µM

- IC50 [3]: 57 µM
SMILES: Cc1nccn1-c1ccc(OCCNCC(O)COc2ccc(NS(C)(=O)=O)cc2)cc1.O=P(O)(O)O (stereo not given)
- C20 APD95 (Canis familiaris [1]): 7.3 µM
- Delta F (Mustela putorius furo [2]): 9%

- IC50 [3]: 23 µM
SMILES: CC(C)(COc1ccc(-n2ccnc2)cc1)NCC(O)COc1ccc(NS(C)(=O)=O)cc1.Cl.Cl (stereo not given)
- C20 APD95 (Canis familiaris [1]): 0.5 µM
- Delta F (Mustela putorius furo [2]): 69%

- half-life [8]: 180 min
- inhibition [15]: 19%
- IC50 [3]: 100 µM
SMILES: CS(=O)(=O)Nc1ccc(OC[C@@H](O)CNCCOc2ccc(-n3ccnc3)cc2)cc1.Cl
- CO (Canis familiaris [4]): -32%
- No. effective (Canis familiaris [5]): 7
- HR (Canis familiaris [6]): -48%
- C20 APD95 (Canis familiaris [1]): 0.8 µM
- Response (Canis familiaris [7]): -64%
- TPR (Canis familiaris [9]): 6%
- Response (Canis familiaris [10]): -45%
- Response (Canis familiaris [11]): 10%
- No. effective (Canis familiaris [12]): 2
- Response (Canis familiaris [13]): -25%
- Delta F (Mustela putorius furo [2]): 75%
- LV dP/dt (Canis familiaris [14]): -28%
- minimal effective dose (Canis familiaris [16]): ~0.4 mg/kg
- No. effective (Canis familiaris [17]): 4
- Coronary flow (Canis familiaris [18]): -41%
- MAP (Canis familiaris [19]): -30%

SMILES: CS(=O)(=O)Nc1ccc(OCC(O)CNCCOc2ccc(-n3ccnc3)cc2)cc1.Cl (stereo not given)
- CO (Canis familiaris [4]): -28%
- LD50 [20]: 200 mg/kg
- No. effective (Canis familiaris [5]): 8
- HR (Canis familiaris [6]): -49%
- C20 APD95 (Canis familiaris [1]): 0.4 µM
- Response (Canis familiaris [7]): -78%
- TPR (Canis familiaris [9]): 3%
- Response (Canis familiaris [10]): -74%
- No. effective (Canis familiaris [21]): 0
- Response (Canis familiaris [11]): 30%
- bioavailability [22]: 60%
- Delta F (Mustela putorius furo [23]): 53%
- Response (Canis familiaris [13]): -0.75%
- LV dp/dt (Canis familiaris [14]): -38%
- No. effective (Canis familiaris [24]): 6
- minimal effective dose (Canis familiaris [16]): ~1 mg/kg
- IC50 [3]: 47 µM
- Coronary flow (Canis familiaris [18]): -29%
- MAP (Canis familiaris [19]): -25%

- IC50 [3]: > 100 µM
SMILES: CS(=O)(=O)Nc1ccc(OC[C@H](O)CNCCOc2ccc(-n3ccnc3)cc2)cc1.Cl
- C20 APD95 (Canis familiaris [1]): 0.8 µM
- Response (Canis familiaris [7]): 41%
- Response (Canis familiaris [10]): -6%
- Response (Canis familiaris [11]): 40%
- Delta F (Mustela putorius furo [23]): 27%
- Response (Canis familiaris [13]): 62%
- No. effective (Canis familiaris [25]): 1
- No. effective (Canis familiaris [17]): 1

SMILES: CCN(CC)CC(O)COc1ccc(NS(C)(=O)=O)cc1 (stereo not given)
- C20 APD95 (Canis familiaris [1]): 4.8 µM

- IC50 [3]: > 100 µM
SMILES: CN(c1ccc(OCC(O)CNCCOc2ccc(-n3ccnc3)cc2)cc1)S(C)(=O)=O.Cl.Cl (stereo not given)
- C20 APD95 (Canis familiaris [1]): 1.4 µM
- Delta F (Mustela putorius furo [2]): -15%

SMILES: CC(C)NCC(O)c1ccc(NS(C)(=O)=O)cc1 (racemic) [SOTALOL]
- CO (Canis familiaris [4]): -61%
- HR (Canis familiaris [6]): -51%
- C20 APD95 (Canis familiaris [1]): 18 µM
- No. effective (Canis familiaris [26]): 6
- TPR (Canis familiaris [9]): 78%
- Response (Canis familiaris [10]): -79%
- No. effective (Canis familiaris [27]): 7
- Response (Canis familiaris [11]): -72%
- Response (Canis familiaris [13]): -42%
- LV dP/dt (Canis familiaris [14]): -52%
- minimal effective dose (Canis familiaris [16]): ~2 mg/kg
- No. effective (Canis familiaris [17]): 4
- Coronary flow (Canis familiaris [18]): -51%
- MAP (Canis familiaris [19]): -42%

From ChEMBL document CHEMBL1125110, “Synthesis and pharmacological studies of N-[4-[2-hydroxy-3-[[2-[4-(1H-imidazol-1-yl)phenoxy]ethyl]amino]propoxy]phenyl]methanesulfonamide, a novel antiarrhythmic agent with class II and class III activities” (J Med Chem, 1990)
